# From ChEMBL document CHEMBL1759944, “Structure-activity relationship of 2,4,5-trioxoimidazolidines as inhibitors of thymidine phosphorylase” (Eur J Med Chem, 2011)
# Counter-ions that a name gives are not always drawn.
# Target: Thymidine phosphorylase (Escherichia coli K-12, UniProt P07650)
# Assay: Inhibition of Escherichia coli Thymidine phosphorylase by spectrophotometry
# Conditions: not given; call rule not given here
# Outline: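 E. coli TP (0.22 units) added to start a 1 ml reaction containing […] and inhibitor in 0.1 M potassium phosphate, pH 7.4. Loss of thymidine absorbance followed at 265 nm, 25 °C, in a thermostatted cuvette. IC50 obtained from inhibition curves by enzyme kinetics analysis.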
# Sequence of Thymidine phosphorylase (P07650 whole entry): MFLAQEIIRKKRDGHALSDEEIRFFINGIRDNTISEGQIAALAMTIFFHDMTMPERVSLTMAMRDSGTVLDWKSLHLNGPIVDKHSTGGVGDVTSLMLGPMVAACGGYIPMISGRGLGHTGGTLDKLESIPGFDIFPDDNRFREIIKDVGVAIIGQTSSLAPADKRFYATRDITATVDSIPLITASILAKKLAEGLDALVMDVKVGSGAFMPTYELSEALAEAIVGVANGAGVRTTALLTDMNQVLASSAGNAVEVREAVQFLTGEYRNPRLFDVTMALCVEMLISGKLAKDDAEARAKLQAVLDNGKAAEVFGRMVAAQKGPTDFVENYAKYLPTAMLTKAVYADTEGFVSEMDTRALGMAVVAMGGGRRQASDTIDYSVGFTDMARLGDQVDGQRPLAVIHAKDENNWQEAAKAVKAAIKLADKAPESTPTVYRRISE
row,IC50,SMILES
1,Active,O=C(O)CN1C(=O)C(=O)N(Cc2cccc(Cl)c2)C1=O

# Same assay, conditions: read-out: IC50
row,IC50 [µM],SMILES
1,264,O=C(O)CN1C(=O)C(=O)N(Cc2ccccc2)C1=O
2,236,Cc1ccccc1CN1C(=O)C(=O)N(CC(=O)O)C1=O
3,342,CCOC(=O)CN1C(=O)C(=O)N(Cc2ccccc2)C1=O
4,66,NC(=O)CCN1C(=O)C(=O)N(Cc2cccc(Cl)c2)C1=O
5,103,O=C1NC(=O)N(CCc2ccccc2)C1=O
6,128,Cc1ccccc1CN1C(=O)NC(=O)C1=O
7,115,O=C1NC(=O)N(Cc2ccccc2)C1=O
8,106,NC(=O)CCN1C(=O)C(=O)N(Cc2ccccc2)C1=O
9,303,CCOC(=O)CN1C(=O)C(=O)N(Cc2ccccc2C)C1=O
10,85,O=C(O)CN1C(=O)C(=O)N(CCc2ccccc2)C1=O
11,357,CCOC(=O)CN1C(=O)C(=O)N(CCc2ccccc2)C1=O
12,40,NC(=O)CCN1C(=O)C(=O)N(CCc2ccccc2)C1=O
13,117,O=C1NC(=O)N(Cc2cccc(Cl)c2)C1=O
14,88,Cc1ccccc1CN1C(=O)C(=O)N(CCC(N)=O)C1=O
15,0.036,N=C1CCCN1Cc1[nH]c(=O)[nH]c(=O)c1Cl [TIPIRACIL HYDROCHLORIDE]
16,292,CCOC(=O)CN1C(=O)C(=O)N(Cc2cccc(Cl)c2)C1=O
